Like-named read-outs stand apart in the source and are kept apart here.
Columns and labels:
σ1R [1] = target: T1, σ1R (Cavia porcellus, UniProt Q60492); experiment: σ1R radioligand binding with [3H]; set-up: species or system guinea pig; details: for Ki σ2R /Ki σ1R: selectivity ratio σ2R over σ1R
In short: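 Membranes from frozen whole guinea pig brain. Each tube held 3 nmol/L [3H](+)-pentazocine (28 Ci/mmol) and 8.0 mg tissue.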

[2] = In vitro microsomal stability in RLMs; type: in vitro ADME, rat; details: for microsomal CLint at 1 μM: rat, rat liver microsomes, pH 7.4
In short: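 Test compound at 1 μM (spiked from 200 μM stock) in 50 mM phosphate buffer pH 7.4 with 1 mg protein/mL rat liver microsomes and 3 mM MgCl2. Mixture pre-incubated 5 min at 37 ± 0.5 °C, then started with NADPH (1 mM final) and shaken for 30 min. Aliquots taken at 0, 5, 10, 15, 20 and 30 min, quenched in ice-cold acetonitrile with internal standard, filtered and analysed by LC-MS/MS. Controls: verapamil (positive) and no-NADPH mixture (negative).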

[3] = Metabolic soft spot identification of 12 in RLMs; type: in vitro ADME, rat; details: RLMs with NADPH
In short: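 Test compound at 10 μM in 50 mM phosphate buffer pH 7.4 with 1 mg protein/mL rat liver microsomes, pre-incubated 5 min at 37 ± 0.5 °C with shaking. Reaction started with NADPH (1 mM final). Samples taken at 0 min (control) and 10 min, mixed with an equal volume of ice-cold acetonitrile, vortexed 2 min and centrifuged at 10,000 g for 5 min. Supernatant analysed by LC-HRMS on a QToF.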

σ1R [4] = target: T1, σ1R; details: selectivity ratio; ref Yous et al. 2005; cited from earlier work
σ2R = details: read-out: Ki (nM ± SEM) σ2R; ref Yous et al. 2005; cited from earlier work

T1 sequence (Q60492 whole entry): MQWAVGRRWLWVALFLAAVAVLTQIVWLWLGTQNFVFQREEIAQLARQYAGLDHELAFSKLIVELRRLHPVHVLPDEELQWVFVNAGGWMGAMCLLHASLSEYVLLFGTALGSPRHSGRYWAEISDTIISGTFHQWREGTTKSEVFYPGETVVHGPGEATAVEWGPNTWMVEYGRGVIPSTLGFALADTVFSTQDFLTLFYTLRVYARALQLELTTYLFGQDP

Row | Ki (σ1R [1]) [µM] | Ki σ2R /Ki σ1R (σ1R [1]) | microsomal CLint at 1 μM [2] [µL/min/mg] | remaining unmodified at the end of 10 min incubation [3] | t1/2 (in vitro hepatic microsomal half-life) ([2]; RLMs 1 mg protein/mL, 1 μM compound, NADPH, 37 °C) [s] | SMILES | Ki σ2R /Ki σ1R (σ1R [4]) | Ki (σ2R) [nM]
1 | 0.0129 ± 0.00184 | 8.7 | 560 |  |  | CCC(=O)c1ccc2c(c1)sc(=O)n2CCN(C)C12CC3CC(CC(C3)C1)C2 [Compound 11, 3-{2-[(Adamantan-1-yl)(methyl)amino]ethyl}−6-propionylbenzo[d]thiazol-2(3H)-one] |  | 
2 | 0.0072 ± 0.00088 | 61 | 370 | ca. 6% |  | CCCc1ccc2c(c1)sc(=O)n2CCN(C)C12CC3CC(CC(C3)C1)C2 [Compound 12, 3-{2-[(Adamantan-1-yl)(methyl)amino]ethyl}−6-propylbenzo[d]thiazol-2(3H)-one] |  | 
3 | 0.0129 ± 0.0018 | 6.6 | 650 |  |  | CN(CCn1c(=O)sc2ccccc21)C12CC3CC(CC(C3)C1)C2 [Compound 10, 3-{2-[(Adamantan-1-yl)(methyl)amino]ethyl}benzo[d]thiazol-2(3H)-one] |  | 

The remaining lines, values behind:

Row | SMILES | Ki (σ1R [1]) [µM] | Ki σ2R /Ki σ1R (σ1R [1]) | microsomal CLint at 1 μM [2] [µL/min/mg] | remaining unmodified at the end of 10 min incubation [3] | t1/2 (in vitro hepatic microsomal half-life) ([2]; RLMs 1 mg protein/mL, 1 μM compound, NADPH, 37 °C) [s] | Ki σ2R /Ki σ1R (σ1R [4]) | Ki (σ2R) [nM]
4 | CCC(=O)c1ccc2c(c1)sc(=O)n2CCNC12CC3CC(CC(C3)C1)C2 [Compound 8, 3-{2-[(Adamantan-1-yl)amino]ethyl}−6-propionylbenzo[d]thiazol-2(3H)-one] | 0.0112 ± 0.00126 | 6.3 | 160 |  |  |  | 
5 | O=c1sc2ccccc2n1CCNC12CC3CC(CC(C3)C1)C2 [Compound 7, 3-{2-[(Adamantan-1-yl)amino]ethyl}benzo[d]thiazol-2(3H)-one] | 0.131 ± 0.00994 | 0.5 | 460 |  |  |  | 
6 | CCCc1ccc2c(c1)sc(=O)n2CCNC12CC3CC(CC(C3)C1)C2 [Compound 9, 3-{2-[(Adamantan-1-yl)amino]ethyl}−6-propylbenzo[d]thiazol-2(3H)-one] | 0.0112 ± 0.00068 | 6.2 | 280 |  |  |  | 
7 | CCCc1ccc2c(c1)sc(=O)n2CCN1CCCCCC1 [SN56, 3-[2-(azepan-1-yl)ethyl]-6-propylbenzo[d]thiazol-2(3H)-one, reference compound] |  |  | 710 |  | 58.8 | >1000 | > 1000

— PMC7880169 (Medicinal chemistry research : an international journal for …, 2020)
